Laboratory results: PMC10370593 (Chemical Science, 2023)
“Also recorded” adds a separate entry of the source.

Key:
MMP-2 gene = experiment: Relative gene expression in Notch1 silenced MDA-MB-231 by real-time PCR; format: cell-based, human; conditions: MDA-MB-231, 72 h, RT-PCR; AB36_siRNA MR 50, metformin 200 μM; mean of n = 3
CD44 gene = experiment: as above; format: cell-based, human; conditions: MDA-MB-231, 72 h, RT-PCR; AB36_siRNA MR 50, metformin 200 μM; mean of n = 3
CD24 gene = experiment: as above; format: cell-based, human; conditions: MDA-MB-231, 72 h, RT-PCR; AB36_siRNA MR 50, metformin 200 μM; mean of n = 3
MDA-MB-231 cells [1] = experiment: MTT cytotoxicity for IC50 and combination index; format: cell-based; conditions: Homo sapiens, MDA-MB-231, 72 h
Summary of the method: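 MTT viability assay in MDA-MB-231 cells at 72 h. The IC50 of the test compound came from a dose range analysed in CompuSyn. For the combination, five test compound doses (200–450 μM) were paired with a fixed dose of lipopeptide–Notch1 siRNA complex. Combination index was derived by the Chou–Talalay method. Data are mean ± SEM, n = 3.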

Erk1 gene = experiment: Gene silencing by real-time PCR; format: cell-based, human; conditions: mean ± SEM of three
Erk2 gene = experiment: Gene silencing by real-time PCR; format: cell-based, human; conditions: 72 h, MDA-MB-231, MR50, RT-PCR, mean ± SEM of three
Notch1 gene = experiment: Gene silencing by real-time PCR; format: cell-based, human; conditions: 72 h, MDA-MB-231, MR50 (1.25 μM lipopeptide, 25 nM Notch1 siRNA), RT-PCR, mean ± SEM of three
MDA-MB-231 cells [2] = experiment: Cellular uptake by flow cytometry; format: cell-based, human; conditions: DY-547 labelled siRNA, MR 50, 1 h incubation
Summary of the method: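 MDA-MB-231 cells were incubated 1 h with complexes of FAM-labelled lipopeptide (1.25 μM) and DY-547-labelled siRNA (25 nM), MR 50. Complexes were pre-formed by mixing and resting 30 min at room temperature. Uptake was read by flow cytometry in the FITC and PE channels, with single-label complexes used for compensation. Samples were run in duplicate; values are mean ± SEM of two replicates.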

trypsin = experiment: Protease stability of lipopeptides; format: in vitro ADME; conditions: 0.1 μg trypsin, protocol of ref. 14
HUVEC = experiment: Cellular uptake by flow cytometry; format: cell-based, human; conditions: DY-547 labelled siRNA, MR 50, 1 h incubation, hard to transfect primary cells, two replicates
Notch1 protein = experiment: Immunostaining of Notch1 protein; format: cell-based, human; conditions: MDA-MB-231, 72 h, MR50, TRITC signal versus untreated vehicle
Summary of the method: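 MDA-MB-231 cells were seeded at 14000 per well on etched coverslips and left overnight. They were then transfected with unlabelled lipopeptide (1.25 μM) complexed to Notch1-silencing siRNA (25 nM), MR 50, for 72 h. Untreated cells served as vehicle. Notch1 was detected by immunofluorescence.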

MDA-MB-231 cells [3] = experiment: Uptake studies by ApoTome microscopy; format: cell-based, human; conditions: MR 50, 6 h incubation at 37 °C
[4] = 48 h, MDA-MB-231, MR50 (1.25 μM lipopeptide, 25 nM Erk1/2 siRNA), RT-PCR

## CN(C)C(=N)N=C(N)N [metformin]
MMP-2 gene
  relative expression of the MMP-2 gene: did not show any changes
CD44 gene
  relative expression of the CD44 gene: did not show any changes
CD24 gene
  relative expression of the CD24 gene: did not show any changes
MDA-MB-231 cells [1]
  IC50: 374 µM

## FAM-γAbu-Arg- Lys-N^ε(1-Pyrenebutyryl)-Arg-Sar-Arg-Gly-Arg- Lys-N^ε(1-Pyrenebutyryl)-Arg-Sar-Arg-NH2 [AB17]
Erk1 gene; [4]
  Knockdown percentage, Erk1: 67.9 ± 7.6%
Erk1 gene; 72 h, MDA-MB-231, MR50, RT-PCR
  Knockdown percentage, Erk1: 85.9 ± 8.8%
Erk2 gene
  Knockdown percentage, Erk2: 75.8 ± 5.1%
Notch1 gene
  Knockdown percentage, Notch1: 82.5 ± 5.6%

## FAM-γAbu-Arg-C^α-Octylgly-Arg-Sar-Arg-Gly-Arg-Lys-N^ε(1-Adamantyl)-Arg-Sar-Arg-NH2 [AB29]
MDA-MB-231 cells [2]
  siRNA internalization (ranking among designed lipopeptides): much lower efficiency; also recorded: lowest amount of siRNA
Erk1 gene; [4]
  Knockdown percentage, Erk1: 52.6 ± 10.2%
Erk1 gene; 72 h, MDA-MB-231, MR50, RT-PCR
  Knockdown percentage, Erk1: 58.8 ± 10.9%
Erk2 gene
  Knockdown percentage, Erk2: 59.8 ± 7.2%
Notch1 gene
  Knockdown percentage, Notch1: 50.5 ± 7.7%

## PEG9-Arg- C^α-Octylgly -Arg-Sar-Arg-Gly-Arg-Lys- N^ε(D-alpha-Tocopherol succinyl)-Arg-Sar-Arg-NH2 [AB36]
trypsin
  time at which degradation by trypsin starts: 1 to 3 h
  time at which lipopeptide is completely degraded by trypsin: 6 h
HUVEC
  cellular internalization of siRNA relative to HiPerFect: 1.53 times
Notch1 protein
  Notch1 protein expression by immunofluorescence: significantly lowered

## FAM-^γAbu-Arg- Lys-N^ε(stearyl)-Arg-Sar-Arg-Gpn-Arg- Lys-N^ε(stearyl)-Arg-Sar-Arg-NH2 [AB32]
Erk1 gene; [4]
  Knockdown percentage, Erk1: 51.6 ± 7.4%
Erk1 gene; 72 h, MDA-MB-231, MR50, RT-PCR
  Knockdown percentage, Erk1: 70.6 ± 2.3%
Erk2 gene
  Knockdown percentage, Erk2: 60.3 ± 3.2%
Notch1 gene
  Knockdown percentage, Notch1: 73.1 ± 2.8%

## FAM-γAbu-Arg- C^α-Octylgly -Arg-Sar-Arg-Gly-Arg- Lys-N^ε(D-alpha-Tocopherol succinyl)-Arg-Sar-Arg-NH2 [AB18]
MDA-MB-231 cells [2]
  siRNA internalization (ranking among designed lipopeptides): highest siRNA internalization; also recorded: highest level of siRNA
MDA-MB-231 cells [2]; two replicates
  siRNA internalization relative to HiPerFect_siRNA: 1.79 times
MDA-MB-231 cells [3]
  cytosolic distribution of siRNA compared with HiPerFect: higher levels of cytosolic distribution of siRNA
Erk1 gene; [4]
  Knockdown percentage, Erk1: 62.6 ± 12.5%
Erk1 gene; 72 h, MDA-MB-231, MR50, RT-PCR
  Knockdown percentage, Erk1: 89.1 ± 6.3%
Erk2 gene
  Knockdown percentage, Erk2: 85.9 ± 16.7%
Notch1 gene
  Knockdown percentage, Notch1: 90.8 ± 3.06%

## c[-Arg-^DHis-Arg-^DHis-Arg-Lys{Lys(linoleyl)2}-Arg-^DHis-Arg-^DHis-Arg-Glu-]-Lys(FAM)-NH2 (head to tail) [Peptide 6, reference compound]
Erk1 gene; [4]
  Knockdown percentage, Erk1: 31.2 ± 2.2%
Erk1 gene; 72 h, MDA-MB-231, MR50, RT-PCR
  Knockdown percentage, Erk1: 78.1 ± 2.0%
Erk2 gene
  Knockdown percentage, Erk2: 71.6 ± 9.4%
Notch1 gene
  Knockdown percentage, Notch1: 80.9 ± 1.6%
